In ChEMBL document CHEMBL5252510, “A Novel Potent Oral Series of VEGFR2 Inhibitors Abrogate Tumor Growth by Inhibiting Angiogenesis” (J Med Chem, 2016):
Activity calls are given as the source filed them. No cut-off for these calls is given here.

Tests used:
[1] = molecular target: Vascular endothelial growth factor receptor 3 (Homo sapiens, UniProt P35916); assay: Inhibition of human recombinant GST-fused VEGFR3 kinase domain transphosphorylation expressed in baculovirus expression system using poly-Glu-Tyr (4:1) as substrate measured after 10 mins in presence of gamma-[33P]-ATP by scintillation counting analysis
Method in brief: (§1)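 GST-fused kinase domains were expressed in baculovirus and purified on glutathione-Sepharose. 10 min at ambient temperature, stopped with EDTA. Filter binding and scintillation counting. IC50 by linear regression of percent inhibition.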

[2] = molecular target: Vascular endothelial growth factor receptor 2 (Mus musculus, UniProt P35918); assay: Inhibition of mouse recombinant GST-fused VEGFR2 kinase domain expressed in baculovirus expression system using poly-Glu-Tyr (4:1) as substrate measured after 10 mins in presence of gamma-[33P]-ATP by scintillation counting analysis; method in brief: as §1
B16-BL6 [3] = assay: Antitumor activity against mouse B16-BL6 cells implanted in C57BL/6jNpa mouse assessed as metastatic tumor growth inhibition at 3 mg/kg, po qd administered started on day 7 post implantation measured after 21 days relative to control; assay type: functional; conditions: time 7-21 day, read-out: TGI
Method in brief: (§2)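 Female C57BL/6JNpa mice, 50000 B16/BL6 cells intradermally in both ear pinnae; primary tumor area (mm²) imaged days 7, 14, 21; randomized day 7 into groups of 5-6, oral dosing in PEG200 or PEG300 vehicle daily (or every 2 days) for 14 days; day 21 cervical lymph nodes weighed, metastasis lysates assayed for TIE-2 by ELISA; T/C ratios.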

B16-BL6 [4] = assay: Antitumor activity against mouse B16-BL6 cells implanted in C57BL/6jNpa mouse assessed as metastatic tumor growth inhibition by measuring T/C ratio at 3 mg/kg, po qd administered started on day 7 post implantation measured after 21 days; assay type: functional; conditions: time 7-21 day; method in brief: as §2
B16-BL6 [5] = assay: Antitumor activity against mouse B16-BL6 cells implanted in C57BL/6jNpa mouse assessed as primary tumor growth inhibition at 3 mg/kg, po qd administered started on day 7 post implantation measured after 21 days relative to control; assay type: functional; conditions: time 7-21 day, read-out: TGI; method in brief: as §2
BaF3 [6] = assay: Antiproliferative activity against mouse BaF3 cells expressing Tel-PDGFRbeta assessed as cell growth inhibition measured after 72 hrs by Alamar Blue assay; conditions: BaF3, 72 h
BaF3 [7] = assay: Antiproliferative activity against mouse BaF3 cells expressing Trp-MET assessed as cell growth inhibition measured after 72 hrs by Alamar Blue assay; conditions: BaF3, 72 h
[8] = Toxicity in C57BL/6jNpa mouse harbouring mouse B16-BL6 cells assessed as effect on blood platelet count at 3 mg/kg, po qd administered started on day 7 post implantation measured after 21 days; assay type: organism-based; conditions: in vivo, 504 h, time 7-21 day
Method in brief: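 Female C57BL/6JNpa mice received 50000 B16/BL6 cells intradermally in both ear pinnae. Randomized on day 7 into groups of 5–6, then dosed 3 mg/kg p.o. daily in PEG200/PEG300 for 14 days. Behavior and well-being were observed. On day 21, blood was analysed for platelet, red and white cell counts and hematocrit.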

[9] = Toxicity in C57BL/6jNpa mouse harbouring mouse B16-BL6 cells assessed as effect on spleen weight at 3 mg/kg, po qd administered started on day 7 post implantation measured after 21 days; assay type: organism-based; conditions: in vivo, 504 h, time 7-21 day
Method in brief: (§3)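 B16/BL6 melanoma cells (50000) injected intradermally into dorsal pinna of both ears of female mice (18–20 g). Randomized on day 7 into groups of 5-6 by primary tumor size, then dosed orally once daily for 14 days in PEG300 or PEG200. Sacrificed day 21; blood analysed directly for platelets, red and white cell counts, hematocrit. Body and spleen weight recorded versus healthy naive mouse.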

[10] = Toxicity in C57BL/6jNpa mouse harbouring mouse B16-BL6 cells assessed as effect on red blood cell count at 3 mg/kg, po qd administered started on day 7 post implantation measured after 21 days; assay type: organism-based; conditions: in vivo, 504 h, time 7-21 day; method in brief: as §3
[11] = Volume of distribution at steady state in Sprague-Dawley rat at 3 mg/kg, iv measured upto 24 hrs by HPLC/UV analysis; assay type: ADME, organism-based; conditions: in vivo, read-out: Vdss
Method in brief: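 Female Sprague Dawley rats, 8 weeks, jugular vein and femoral artery catheters, 96 h recovery. IV 3 mg/kg in ethanol/NMP/PEG400/D5W (10/10/50/30), n=2.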

[12] = molecular target: Receptor tyrosine-protein kinase erbB-2 (Homo sapiens, UniProt P04626); assay: Inhibition of ERBB2 (unknown origin) autophosphorylation expressed in human BT-474 cells by ELISA-based assay; assay type: cell-based
Method in brief: (§4)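 Cells were stimulated with the respective ligand. Receptor tyrosine kinase autophosphorylation in the presence of compound was quantified by ELISA.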

[13] = molecular target: Mast/stem cell growth factor receptor Kit (Homo sapiens, UniProt P10721, K642E); assay: Inhibition of KIT K642E mutant (unknown origin) autophosphorylation expressed in human GIST882 cells by ELISA-based assay; assay type: cell-based; method in brief: as §4
[14] = molecular target: Epidermal growth factor receptor (Homo sapiens, UniProt P00533); assay: Inhibition of EGFR (unknown origin) autophosphorylation expressed in human A-431 cells by ELISA-based assay; assay type: cell-based; method in brief: as §4
[15] = molecular target: T1, Vascular endothelial growth factor receptor 2 (Homo sapiens, UniProt P35968); assay: Inhibition of VEGF-induced human VEGFR2 autophosphorylation expressed in HUVEC cells measured after 2 hrs by chemiluminescence assay; assay type: cell-based
[16] = molecular target: Mast/stem cell growth factor receptor Kit (Homo sapiens, UniProt P10721); assay: Inhibition of human recombinant GST-fused c-KIT expressed in baculovirus expression system using poly-Glu-Tyr (4:1) as substrate measured after 10 mins in presence of gamma-[33P]-ATP by scintillation counting analysis; method in brief: as §1
Bcr/Abl fusion protein = Bcr/Abl fusion protein (Homo sapiens, UniProt P00519); assay: Inhibition of BCR-ABL (unknown origin) autophosphorylation expressed in mouse 32D cells by ELISA-based assay; assay type: cell-based; method in brief: as §4
[17] = molecular target: T1, Vascular endothelial growth factor receptor 2; assay: Inhibition of VEGF-induced human VEGFR2 autophosphorylation transfected in CHO cells measured after 2 hrs by chemiluminescence assay; assay type: cell-based
[18] = molecular target: Platelet-derived growth factor receptor beta (Homo sapiens, UniProt P09619); assay: Inhibition of PDGFR (unknown origin) autophosphorylation expressed in mouse BALB/3T3 clone A31 cells by ELISA-based assay; assay type: cell-based; method in brief: as §4
[19] = Antitumor activity against rat BN472 cell implanted in Brown-Norway rat assessed as tumor growth inhibition by measuring T/C ratio at 3 mg/kg, po qd measured upto 14 days; assay type: functional; conditions: time <= 14 day
Method in brief: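 Female Brown-Norway rats (160-180 g) given 3 mm³ BN472 tumor fragments in mammary fat pads; at about 200 mm², randomized into groups of 7-8 and dosed orally with compound or PEG300 vehicle over 14 days; tumor growth followed, T/C computed; significance by 2-way RM-ANOVA.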

B16-BL6 [20] = assay: Antitumor activity against mouse B16-BL6 cells implanted in C57BL/6jNpa mouse assessed as reduction in TIE-2 levels metastases lysate of at 3 mg/kg, po qd administered started on day 7 post implantation measured after 21 days by ELISA analysis; assay type: functional, organism-based; conditions: time 7-21 day; method in brief: as §2

**Q.** For `Nc1cc(Oc2ccc3c(C(=O)Nc4ccc(F)c(C(F)(F)F)c4)cccc3c2)ncn1`, which IC50 [1] is on record?
**A.** 0.235 µM

**Q.** And the IC50 [2]?
**A.** 0.125 µM

**Q.** What about the inhibition in vivo at 3 mg/kg (B16-BL6 [3]) of the same compound?
**A.** 71%

**Q.** What about the T/C (B16-BL6 [4]) of the same compound?
**A.** 0.04

**Q.** And the inhibition in vivo at 3 mg/kg (B16-BL6 [5])?
**A.** 54%

**Q.** And the IC50 (BaF3 [6])?
**A.** 0.01 µM

**Q.** What about the IC50 (BaF3 [7]) of the same compound?
**A.** > 10 µM

**Q.** What about the Activity [8] of the same compound?
**A.** Non-Toxic

**Q.** What about the Activity [9] of the same compound?
**A.** Non-Toxic

**Q.** And the Activity [10]?
**A.** Non-Toxic

**Q.** And the Vd [11]?
**A.** 1.5 L/kg

**Q.** With `Nc1cc(Oc2ccc3c(C(=O)Nc4cccc(C(F)(F)F)c4)cccc3c2)ncn1` as the compound, how does the IC50 [1] read?
**A.** 0.05 µM

**Q.** What about the IC50 [2] of the same compound?
**A.** 0.037 µM

**Q.** What about the inhibition in vivo at 3 mg/kg (B16-BL6 [3]) of the same compound?
**A.** 71%

**Q.** What about the T/C (B16-BL6 [4]) of the same compound?
**A.** 0.04

**Q.** What about the inhibition in vivo at 3 mg/kg (B16-BL6 [5]) of the same compound?
**A.** 54%

**Q.** What about the IC50 (BaF3 [6]) of the same compound?
**A.** 0.004 µM

**Q.** And the IC50 (BaF3 [7])?
**A.** > 10 µM

**Q.** And the Activity [8]?
**A.** Non-Toxic

**Q.** What about the Activity [9] of the same compound?
**A.** Non-Toxic

**Q.** And the Activity [10]?
**A.** Non-Toxic

**Q.** And the Vd [11]?
**A.** 0.9 L/kg

**Q.** With `O=C(Nc1cccc(C(F)(F)F)c1)c1cccc2cc(Oc3cc(CO)ncn3)ccc12` [BFH-772] as the compound, how does the IC50 [1] read?
**A.** 1.1 µM

**Q.** What about the IC50 [12] of the same compound?
**A.** > 0.5 µM

**Q.** And the IC50 [2]?
**A.** 1.5 µM

**Q.** And the inhibition in vivo at 3 mg/kg (B16-BL6 [3])?
**A.** 71%

**Q.** And the T/C (B16-BL6 [4])?
**A.** 0.17

**Q.** What about the IC50 [13] of the same compound?
**A.** 0.03 µM

**Q.** And the IC50 [14]?
**A.** > 0.5 µM

**Q.** And the IC50 [15]?
**A.** 0.003 µM

**Q.** What about the inhibition in vivo at 3 mg/kg (B16-BL6 [5]) of the same compound?
**A.** 54%

**Q.** And the IC50 (BaF3 [6])?
**A.** 0.027 µM

**Q.** And the IC50 (BaF3 [7])?
**A.** > 10 µM

**Q.** And the Activity [9]?
**A.** Non-Toxic

**Q.** What about the IC50 [16] of the same compound?
**A.** > 2 µM

**Q.** And the IC50 (Bcr/Abl fusion protein)?
**A.** > 0.5 µM

**Q.** What about the IC50 [17] of the same compound?
**A.** 0.0046 µM

**Q.** And the IC50 [18]?
**A.** 0.03 µM

**Q.** For `Nc1nccc(Oc2ccc3c(C(=O)Nc4cccc(C(F)(F)F)c4)cccc3c2)n1`, which IC50 [1] is on record?
**A.** 0.42 µM

**Q.** And the IC50 [12]?
**A.** > 0.5 µM

**Q.** And the IC50 [2]?
**A.** 0.165 µM

**Q.** And the inhibition in vivo at 3 mg/kg (B16-BL6 [3])?
**A.** 71%

**Q.** And the T/C (B16-BL6 [4])?
**A.** 0.29

**Q.** And the T/C [19]?
**A.** 35.5

**Q.** And the IC50 [13]?
**A.** 0.03 µM

**Q.** And the IC50 [14]?
**A.** > 0.5 µM

**Q.** What about the IC50 [15] of the same compound?
**A.** 0.0029 µM

**Q.** What about the inhibition in vivo at 3 mg/kg (B16-BL6 [5]) of the same compound?
**A.** 54%

**Q.** What about the IC50 (BaF3 [6]) of the same compound?
**A.** 0.009 µM

**Q.** What about the IC50 (BaF3 [7]) of the same compound?
**A.** > 10 µM

**Q.** What about the Activity (B16-BL6 [20]) of the same compound?
**A.** Active

**Q.** And the Activity [9]?
**A.** Non-Toxic

**Q.** And the IC50 [16]?
**A.** > 10 µM

**Q.** And the IC50 (Bcr/Abl fusion protein)?
**A.** > 0.5 µM

**Q.** And the IC50 [17]?
**A.** 0.0042 µM

**Q.** What about the IC50 [18] of the same compound?
**A.** 0.03 µM

**Q.** Which results are given for `Nc1nccc(Oc2ccc3c(C(=O)Nc4ccc(F)c(C(F)(F)F)c4)cccc3c2)n1`?
**A.** IC50 [1]: 0.177 µM; IC50 [2]: 0.32 µM; inhibition in vivo at 3 mg/kg (B16-BL6 [3]): 71%; T/C (B16-BL6 [4]): 0.13; T/C [19]: 5.6; inhibition in vivo at 3 mg/kg (B16-BL6 [5]): 54%; IC50 (BaF3 [6]): 0.016 µM; IC50 (BaF3 [7]): > 10 µM; Activity (B16-BL6 [20]): Active; Activity [8]: Non-Toxic; Activity [9]: Non-Toxic; Activity [10]: Non-Toxic; Vd [11]: 3.5 L/kg
